What all share (type): functional, cell-based
One assay deals with T47D. Description: Antiproliferative activity against human T47D cells after 72 hrs by CellTiter-Glo assay. The procedure, abridged:
(§1)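 Cells from ATCC, checked mycoplasma-free by PCR, grown in RPMI with 10% FBS, 1% penicillin/streptomycin and 2 mM L-glutamine. Seeded and incubated 24 h, then exposed to 0.3, 1, 3 and 10 μM for 72 h. Viability was read by CellTiter-Glo relative to 0.1% DMSO vehicle. IC50 came from standard curve analysis, with doxorubicin as positive control. Three independent experiments, each in triplicate.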
In general terms: In ATP-based viability assays light output follows the ATP content of the culture.

The subject of a further assay is K562. Nature of the assay: Antiproliferative activity against human K562 cells after 72 hrs by CellTiter-Glo assay. To be noted: K562, 72 h. In short, it runs like this:
as §1

For a further assay, the system named is COLO 205. Description: Antiproliferative activity against human COLO205 cells after 72 hrs by CellTiter-Glo assay. To be noted: COLO 205, 72 h. The procedure, abridged:
as §1

Where only a bound is given, the exact number is not on record here.

`O=C1C=C(O)C(=O)c2c(O)cccc21`: the IC50 in the assay with T47D, in the assay on K562 and in the assay with COLO 205 was greater than 10 µM throughout.

Regarding `O=C(O)COC1=CC(=O)c2c(O)cccc2C1=O`, the 50% inhibitory concentration (IC50) in the assay on T47D, in the assay with K562 and in the assay on COLO 205 was greater than 10 µM in each case.

On to `CN(C)C(=O)COC1=CC(=O)c2c(O)cccc2C1=O`, for which the values for the IC50 in the assay with T47D, in the assay with K562 and in the assay on COLO 205 were 1 µM, 1.2 µM and 1.7 µM, respectively.

On to `COC(=O)COC1=CC(=O)c2c(O)cccc2C1=O`, for which the IC50 in the assay on T47D came to 2.2 µM; with K562 it was 1.3 µM; in the assay with COLO 205, 1.9 µM.

Consider `COC1=CC(=O)c2c(O)cccc2C1=O`, for which the IC50 in the assay on T47D is 2 µM; in the assay with K562, 1.4 µM; with COLO 205 it was 2.3 µM.

`COC1=CC(=O)c2c(OC)cccc2C1=O`: the IC50 in the assay on T47D, in the assay on K562 and in the assay with COLO 205 was greater than 10 µM throughout.

Consider `O=C1C(O)=CC(=O)c2c(O)cccc21`, for which the IC50 in the assay on T47D, in the assay on K562 and with COLO 205 was greater than 10 µM throughout.

For `COC1=CC(=O)c2cccc(O)c2C1=O`, the IC50 with T47D, with K562 and in the assay with COLO 205 was greater than 10 µM in each case.

Turning to `COC(=O)COC1=CC(=O)c2ccccc2C1=O`, the concentration for half-maximal inhibition (IC50) in the assay with T47D, in the assay with K562 and with COLO 205 was greater than 10 µM throughout.

Turning to `NC(=O)COC1=CC(=O)c2c(O)cccc2C1=O`, the IC50 in the assay on T47D was determined as 1.7 µM; in the assay on K562, 0.9 µM; in the assay on COLO 205, 0.7 µM.

What is called IC50 is the concentration needed to halve the response being measured. High values mean lower potency, low ones higher potency.

The values above are taken from ChEMBL document CHEMBL4219260, “Investigation of chemical reactivity of 2-alkoxy-1,4-naphthoquinones and their anticancer activity” (Bioorg Med Chem Lett, 2018).
